MsrA inhibitor = inhibits bovine methionine sulfoxide reductase A; inhibition, % at 15.5 µM; 0.75% of 360,000 active; purified bovine MsrA, absorbance read-out; AID 651718; in the data active means inhibition above about 4.5%;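 further: 0% = vehicle wells with enzyme and 100% = reference inhibitor wells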
bovine MsrA act = activates bovine MsrA enzyme. 0.3% of 360,000 active. purified bovine MsrA, absorbance read-out. activation, % at 10.6 µM; in the data active means activation above about 7.5%;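 further: 0% = vehicle and 100% = reference activator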
Tb MetRS inh = Trypanosoma brucei MetRS inhibition; inhibition, % at 11.9 µM; purified T. brucei MetRS, ATP depletion, Kinase-Glo luminescence; 0.4% of 360,000 active;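 active means inhibition above a per-plate cutoff of the control wells' mean inhibition plus 3 SD, cut at about 5.5% in these data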;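 further: 0% = DMSO wells median and 100% = median of wells with control inhibitor compound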
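Material: T. brucei methionyl-tRNA synthetase, purified; reagent: substrates ATP, L-methionine and bulk Escherichia coli tRNA; dosing: 11.9 µM single point; timing: 15 min plus 2 h at 25 °C; detection: luminescence of leftover ATP; evaluation: % inhibition; control set: DMSO-only wells as low control; replicates: singlicate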
AI-2 QS mod = modulators of Vibrio harveyi AI-2 quorum sensing system; 0.4% of 300,000 active; Vibrio harveyi JMH597 AI-2 luminescence/OD600 ratio, 9 h; stronger effect = lower value; strain lacks LuxN and CqsS sensors; 0 = neutral-control median; AID 2094; activity change, % at 7.5 µM; in the data active means activity change below about -75%, passing the limit was not always enough;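 further: luminescence divided by OD600 gain over 9 h not by final OD600 alone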
HTR2A ag = activates the mouse 5-HT2A serotonin receptor. P35363. CHO-K1 mHTR2A beta-arrestin complementation, luminescence; percent of 30 µM serotonin response. activation, % at 7.6 µM. 0.66% of 360,000 active. AID 624169;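 active means activation above a run cutoff, the mean activation of all tested compounds plus 3 SD, cut at about 14% in these data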;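 further: 0% = plate median of compound wells and 100% = 30 µM serotonin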
AHR activator = human AHR activation; AHR-responsive luciferase reporter cells, luminescence; activation, % at 5 µM; 2.5% of 320,000 active; AID 2796; in the data active means activation above about 47%;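 further: 0% = vehicle wells and 100% = reference agonist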
Target sequence (P35869 whole entry, looked up): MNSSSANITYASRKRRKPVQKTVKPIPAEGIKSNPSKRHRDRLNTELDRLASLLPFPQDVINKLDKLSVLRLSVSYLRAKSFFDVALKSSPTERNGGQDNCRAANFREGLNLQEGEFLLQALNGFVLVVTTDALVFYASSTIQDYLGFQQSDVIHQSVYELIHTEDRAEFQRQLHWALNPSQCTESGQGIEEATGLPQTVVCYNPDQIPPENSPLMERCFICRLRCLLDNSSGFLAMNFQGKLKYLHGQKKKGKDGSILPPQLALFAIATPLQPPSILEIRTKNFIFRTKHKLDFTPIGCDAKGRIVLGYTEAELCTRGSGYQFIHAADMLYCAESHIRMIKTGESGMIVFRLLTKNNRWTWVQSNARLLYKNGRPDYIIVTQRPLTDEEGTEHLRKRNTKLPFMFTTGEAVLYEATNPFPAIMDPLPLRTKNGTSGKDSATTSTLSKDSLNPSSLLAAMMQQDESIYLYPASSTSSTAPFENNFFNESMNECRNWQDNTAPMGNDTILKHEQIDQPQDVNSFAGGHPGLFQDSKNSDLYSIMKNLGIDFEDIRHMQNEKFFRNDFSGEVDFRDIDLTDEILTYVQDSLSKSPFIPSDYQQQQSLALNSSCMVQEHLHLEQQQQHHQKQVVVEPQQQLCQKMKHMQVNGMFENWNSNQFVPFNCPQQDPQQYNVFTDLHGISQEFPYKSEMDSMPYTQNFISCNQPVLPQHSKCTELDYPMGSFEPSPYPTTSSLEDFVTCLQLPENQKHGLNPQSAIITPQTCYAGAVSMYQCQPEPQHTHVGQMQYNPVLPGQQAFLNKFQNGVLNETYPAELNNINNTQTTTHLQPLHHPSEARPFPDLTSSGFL
Numbers without * were called inactive; ? = inconclusive; . = no result shown. Most compounds without a hit are left out; they make up all but 4.4% or so of the library.

SMILES | MsrA inhibitor | bovine MsrA act | Tb MetRS inh | AI-2 QS mod | HTR2A ag | AHR activator
O=C(O)Cn1ccnc1[N+](=O)[O-] | 1.9 | -0.5 | -0.2 | . | 0.3 | .
O=C(Nc1cc(Cl)ccc1-n1cncn1)c1ccc([N+](=O)[O-])o1 | 2.5 | -0.7 | -0.3 | -28.3 | 0.9 | 18.7
O=C(c1cnc(Cc2c[nH]c3ccccc23)c(I)c1)N1CCN(Cc2ccccc2)CC1 | -0.3 | 0.2 | 2.1 | . | 1.8 | .
CCCCC(=O)Nc1nc(C)c(-c2csc(Nc3cc(Cl)ccc3OC)n2)s1 | 0.9 | -3.8 | -0.2 | 66.0 | 14.2 | 70.3*
O=C(CSc1nnnn1-c1ccc(O)cc1)c1cc2ccccc2o1 | 2.9 | -2.8 | 0.2 | -77.0* | -1.8 | 4.4
COc1ccc(NC(=O)NNC(=O)CCC(=O)Nc2ccccc2Cl)cc1 | 1.2 | -2.5 | 0.1 | 28.4 | 0.6 | 3.5
COc1cc(Cl)c(S(=O)(=O)N2CC(C)OC(C)C2)cc1Cl (stereo not drawn) | 0.9 | -2.0 | -0.4 | -3.4 | -1.9 | 0.8
CCN(CC(=O)Nc1ccc2c(c1)OCCO2)C(=O)c1ccc(C(F)(F)F)cc1 | -1.0 | -3.5 | 0.0 | 17.2 | -5.7 | -1.8
COc1ccc(NC(=O)Nc2ccc3c(c2)C(=O)N([C@H](C)CO)C[C@H](C)[C@H](CN(C)C)OCCCC[C@@H](C)O3)cc1 | -0.3 | . | . | . | . | .
CCC(Oc1ccccc1)C(=O)N(C)CC(=O)N(CC(C)C)c1c(N)n(CC(C)C)c(=O)[nH]c1=O (stereo not drawn) | 0.1 | -11.2 | -0.7 | 5.4 | -2.8 | 0.8
CC(C)(C)c1ccc(S(=O)(=O)NNC(=O)c2cc3ccccc3[nH]2)cc1 | 1.3 | -1.4 | 5.6 | -1.3 | 10.9 | 74.3*
CCOc1cccc(C(=O)Nc2nnc(-c3ccco3)s2)c1 | 2.4 | -2.2 | -1.2 | . | -3.2 | 48.2*
O=C(CCS(=O)(=O)c1ccccc1)Nc1cccc(-c2nc3ccccc3s2)c1 | 2.0 | -1.3 | 0.0 | 1.4 | -0.3 | 68.5*
COc1ccc(OC)c(NC(=O)c2cccc(N3C(=O)C4C5C=CC(C6CC56)C4C3=O)c2)c1 (stereo not drawn) | -0.9 | -3.0 | -0.2 | 30.4 | 6.0 | 7.7
Cc1cc(C)c2c(N)c(C(=O)c3cccc(Cl)c3)sc2n1 | 0.1 | 0.7 | -0.5 | 25.5 | -2.1 | 47.5*
COc1cc(/C=N/NC(=O)c2cc(-c3ccccc3)sc2N)cc(OC)c1OC | 2.6 | . | . | 21.3 | . | 49.3*
COc1ccc(NC(=O)CN2CCCCC2)c([N+](=O)[O-])c1 | 0.8 | -0.4 | 0.6 | 18.1 | 15.9* | 0.2
O=C(NCc1cccc(C(F)(F)F)c1)c1c[nH]c(=O)s1 | 0.0 | -8.7 | 1.5 | . | 6.6 | .
CC1CCc2sc(C(=O)NCCCn3ccnc3)cc2C1 (stereo not drawn) | -0.3 | -4.9 | -0.6 | 5.8 | -5.3 | 51.0*
COc1ccc(-c2cc(C(=O)N(C)Cc3ccc(F)cc3)c3ccccc3n2)cc1OC | 0.2 | -5.2 | -0.6 | 23.7 | 2.7 | 64.3*
O=[N+]([O-])c1ccc2[nH]c(O)c(N=NC(=S)Nc3cccnc3)c2c1 | 1.9 | -4.7 | 0.6 | 0.0 | -0.5 | 62.1*
COCc1cc(N2CCNC[C@H]2C)ccc1N1CCS(=O)(=O)CC1 | -0.6 | . | . | . | . | .
Cc1ccc(C(=O)Nc2cccc(C(F)(F)F)c2)cc1NC(=O)c1c[nH]c2cc(C(F)(F)F)ccc2c1=O | -1.5 | -2.5 | -0.2 | . | 3.4 | 58.2*
Cc1cc(NCCCN2CCOCC2)n2c(nc3ccccc32)c1C#N | 0.4 | -1.4 | 0.4 | 13.2 | -0.2 | 73.2*
Cn1c(SCC(=O)Nc2ccc3cn[nH]c3c2)nnc1-c1cccs1 | 0.0 | 1.9 | 0.5 | ? | 4.0 | 20.2
SMILES | MsrA inhibitor | bovine MsrA act | Tb MetRS inh | AI-2 QS mod | HTR2A ag | AHR activator
COc1ccc(-c2cc(C(F)(F)F)n3nc(N)nc3n2)cc1 | . | -4.4 | 0.9 | 23.4 | 3.1 | -7.8
Cc1ccc(NC(=O)COC(=O)C2CCN(c3ccc(C(F)(F)F)cn3)CC2)cc1C | -2.0 | -0.9 | -0.2 | . | -0.9 | 1.7
Cc1ccc(-n2c(SCC(=O)NCC3CCCO3)nc3n[nH]c(C)c3c2=N)cc1Cl (stereo not drawn) | -1.0 | -1.4 | 0.0 | 17.5 | -6.0 | 58.8*
Cc1cnc(C(=O)OCC(=O)Nc2cc(-c3cc(C)c(C)cc3C)nn2-c2ccccc2)cn1 | -0.3 | -1.7 | -0.3 | 8.2 | -6.8 | 59.9*
N#C/C(=C\c1ccc([N+](=O)[O-])cc1)c1nc(C2CC2)cs1 | -1.1 | -3.3 | 0.1 | 10.7 | -3.8 | 9.9
Cc1cc(C)c(-c2cc(NC(=O)CSc3n[nH]c(N)n3)n(-c3ccccc3)n2)cc1C | 1.1 | -0.3 | -0.1 | 45.2 | -2.5 | 56.2*
COC(=O)[C@]12C[C@H](CC(=O)N3CCN(C(=O)c4ccco4)CC3)C(=O)N(Cc3ccc4c(c3)OCO4)C1=C[C@H](C(C)(C)C)O[C@@H]2C | 0.9 | . | . | . | . | .
COc1ccccc1NC(=O)Cc1nnc(SCC(=O)c2ccc(F)cc2)n1C | 0.6 | -1.4 | 0.8 | 14.3 | 9.9 | 1.8
Cc1ccc(Nc2nc(N)nc(CSc3nccn3C)n2)c(C)c1 | 0.1 | -0.8 | -0.8 | 27.4 | -5.4 | 48.1*
Cc1cccc(C)c1NC(=O)C(c1ccccc1F)n1c(=O)c(-c2cc3ccccc3[nH]2)nc2ccccc21 (stereo not drawn) | 0.4 | . | -0.4 | . | 4.1 | .
O=C(CSc1nc2c(sc3ccccc32)c(=O)n1-c1ccccc1)NCc1ccco1 | 0.6 | -7.6 | -0.8 | 17.3 | 5.2 | 113.4*
CN(C)c1ccc(NC(=O)c2sc(SCC(=O)Nc3nccs3)nc2N)cc1 | 3.4 | -2.8 | -0.6 | 15.8 | 5.0 | 78.1*
COc1ccc(S(=O)(=O)N2CCCC2CNC(=O)C(=O)NCCc2ccccc2)cc1 (stereo not drawn) | -0.8 | -1.7 | -0.2 | 26.6 | 2.4 | -0.4
O=[N+]([O-])c1ccc(NN=Cc2cccc3ccccc23)nc1 | -0.2 | -1.2 | -0.3 | . | -0.4 | .
O=C(/C=C/c1c(Cl)cccc1Cl)NCCCn1ccnc1 | -1.1 | -5.1 | -0.7 | 12.8 | -6.0 | 47.6*
Cc1cccc(NC(=O)c2ccc(S(=O)(=O)N3CC(C)OC(C)C3)cc2)n1 (stereo not drawn) | 1.5 | -3.8 | -0.4 | 9.4 | -7.0 | 5.3
C=CCSc1nc2nc(C)cc(C)n2n1 | 0.6 | -9.6 | -0.9 | 17.7 | 1.7 | -0.9
CCn1c2ccccc2c2cc(NC(=O)c3cc(C)on3)ccc21 | 0.9 | 1.0 | -0.8 | 8.9 | -2.0 | 53.4*
COc1cc(C(=O)N/N=C/c2sc(=O)n(-c3ccccc3)c2Cl)cc(OC)c1OC | 2.8 | -1.4 | -0.3 | 13.1 | -5.5 | -1.1
Cc1nc2ccccn2c1C(=O)NN=C1C2CC3CC(C2)CC1C3 | 1.5 | -0.9 | 0.0 | 10.5 | -3.2 | 48.0*
Cc1ccc(S(=O)(=O)N2CCc3ccccc3C2)cc1C | 0.3 | -1.7 | -0.4 | 22.7 | 0.9 | .
CCCCCCN1C[C@H](n2cc(C3CC3)nn2)[C@@H](O)C[C@@H]1c1ccc(OC)cc1 | -0.3 | -1.5 | -0.7 | . | -1.3 | .
COc1ccc(-c2sc3ccc(OC)cc3c2-c2ccc(O)cc2)cc1 | -0.1 | -13.0 | -3.2 | . | 1.8 | 64.8*
COc1ccc(C2(c3ccc(OC)cc3)NC(=O)N(CC(=O)Nc3cc(C)ccc3OC)C2=O)cc1 | 0.4 | -0.4 | 0.8 | 5.0 | -3.5 | -1.2
Fc1ccccc1-c1cc2ncccc2cn1 | 0.1 | -1.7 | -0.3 | . | -7.6 | 66.6*
CCOc1ccccc1C(=O)Nc1nnc(C(C)C)s1 | -0.1 | 0.5 | -0.2 | 0.4 | -3.0 | 57.3*
